What all share (assay type): biochemical
Assay [1] relates to skeletal muscle myosin II. Description: in vitro ATPase assay myosin II.
For a further assay, the system named is Casein kinase II. Description: in vitro kinase assay Casein kinase II. The following applies: at 100 μM.
For a further assay, the system named is p42 MAP kinase. Put plainly: in vitro kinase assay p42 MAP kinase. Conditions: at 100 μM.
For a further assay, the system named is Abl kinase. Description: in vitro kinase assay Abl kinase. The following applies: at 100 μM.
A further assay relates to Aurora kinase. Put plainly: in vitro kinase assay Aurora kinase. The following applies: at 100 μM.
A further assay concerns PLK1. Put plainly: in vitro kinase assay PLK1. The following applies: at 100 μM.
For assay [2], the target named is single ATPase motor domain of chicken Myosin Va (Gallus gallus, UniProt Q02440). Put plainly: enzyme-coupled steady-state actin-activated ATPase assay, single-headed myosin V.
In the next assay the test system is myosin V. Description: single MANT-ATP turnover measurements, myosin V without actin. Conditions: absence of actin; data not shown.
The next assay relates to myosin VI. Description: in vitro ATPase assay myosin VI. Conditions: at 50 μM.
The test system of another assay is CHK1. Description: in vitro kinase assay CHK1. The following applies: at 100 μM.
In the next assay the target is actomyosin V-ADP (Gallus gallus, UniProt Q02440). Put plainly: MANT-ADP release from actomyosin V. The procedure, abridged: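 Transient-kinetic measurement of MANT-ADP release from a preformed actomyosin V–ADP complex, using the fluorescent nucleotide analog. Release amplitudes are normalized and plotted against test compound concentration. Affinity comes from the best fit of that concentration dependence of the amplitudes.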

Results on two compounds are retold here after article PMC3063097 (Angewandte Chemie (International ed. in English), 2010).

Consider `Cc1ccc2c(c1)C(=O)C1(O)CCN(c3ccccc3)C1=N2` (stereo not drawn) [blebbistatin, reference compound], for which the “inhibition of ATPase activity” value in assay [1] (positive control, concentration not given) is listed as “significantly inhibited”.

In the case of `O=C(O)c1cccc(SCc2cccc(Nc3ncc4c(-c5ccc(N6CCOCC6)cc5)[nH]nc4n3)c2)c1` [Compound 8], the inhibition of kinase in the assay on Casein kinase II, with p42 MAP kinase, in the assay on Abl kinase, in the assay with Aurora kinase, in the assay on PLK1 and in the assay on CHK1 was 5–10% each time. The “inhibition of ATPase activity” value (in assay [1] (at 50 μM); with myosin VI) was “not observed any measurable inhibition” each time. In assay [2] (12 μM MyoVin-1, various concentrations of actin), the “mode of inhibition (effect on kcat and apparent KM for actin)” value is “uncompetitive inhibition”. In assay [2] (0.1% triton X in assay buffer vs without), the “increase in KI in presence of 0.1% triton X” value is listed as ~ 1.25 fold. Besides, the Ki (in general, the equilibrium dissociation constant of an inhibitor or competing ligand from its target) in assay [2] (single-headed myosin V, steady-state actin-activated ATP hydrolysis) was about 6 µM. For the same compound, the “effect on ATP binding and rate-limiting Pi release” value in the assay with myosin V is “unaffected”. Moreover, the “effect on ADP release” value at actomyosin V-ADP (actomyosin V-ADP prepared by mixing with ATP) was “lowers the amplitude, but not the rate constant of ADP release”; at actomyosin V-ADP (actomyosin-ADP prepared by equilibrating actomyosin and ADP, data not shown), “unaffected”.
